# Platelet DG rel: modulates dense granule release in human platelets; AID 1663; inhibition, %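 (compounds screened at 7.5 µM in platelet-rich plasma)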; human platelet-rich plasma, SFLLRN dense granule ATP release, luminescence; 0.22% of 300,000 active;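 active = mean replicate score, as percent of positive control, at or above 50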
# VLA-4 inh: inhibition in a human VLA-4 binding assay; P13612; VLA-4 expressing cells, ligand binding flow cytometry; inhibition, % (about 7 µM as worked out from the volumes in the protocol); 0.2% of 330,000 active; AID 2557; in the data active = inhibition above about 50%
# Target sequence (P13612 whole entry, looked up): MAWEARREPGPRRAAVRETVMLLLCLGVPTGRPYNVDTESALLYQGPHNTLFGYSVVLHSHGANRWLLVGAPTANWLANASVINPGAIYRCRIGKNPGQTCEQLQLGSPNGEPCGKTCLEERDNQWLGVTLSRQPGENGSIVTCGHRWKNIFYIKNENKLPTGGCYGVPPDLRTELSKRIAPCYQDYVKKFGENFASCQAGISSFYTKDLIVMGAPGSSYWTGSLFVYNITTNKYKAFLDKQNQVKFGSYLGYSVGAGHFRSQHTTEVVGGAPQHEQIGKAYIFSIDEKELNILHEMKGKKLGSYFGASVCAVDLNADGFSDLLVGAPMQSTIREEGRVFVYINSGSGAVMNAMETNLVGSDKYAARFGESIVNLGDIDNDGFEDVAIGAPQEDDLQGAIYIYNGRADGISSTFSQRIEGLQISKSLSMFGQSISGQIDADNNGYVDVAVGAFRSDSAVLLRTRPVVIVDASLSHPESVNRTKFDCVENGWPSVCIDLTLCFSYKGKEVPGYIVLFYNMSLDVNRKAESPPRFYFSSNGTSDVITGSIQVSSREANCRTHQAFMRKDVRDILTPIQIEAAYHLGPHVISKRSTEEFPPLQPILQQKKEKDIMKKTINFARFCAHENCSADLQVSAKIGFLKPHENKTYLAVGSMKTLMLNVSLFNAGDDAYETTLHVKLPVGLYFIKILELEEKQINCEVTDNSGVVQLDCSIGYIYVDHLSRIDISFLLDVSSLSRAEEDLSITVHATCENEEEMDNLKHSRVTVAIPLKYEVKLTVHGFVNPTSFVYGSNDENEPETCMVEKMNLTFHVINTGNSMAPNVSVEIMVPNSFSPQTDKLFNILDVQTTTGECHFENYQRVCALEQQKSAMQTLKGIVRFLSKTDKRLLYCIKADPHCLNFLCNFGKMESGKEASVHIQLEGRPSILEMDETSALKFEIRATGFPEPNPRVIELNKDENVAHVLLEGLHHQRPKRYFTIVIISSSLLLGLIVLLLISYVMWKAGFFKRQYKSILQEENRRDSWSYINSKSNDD
# TAAR1 agonist: human TAAR1 agonism; AID 624467; 0.99% of 360,000 active; CHO RD-HGA16 TAAR1, Fluo-8 calcium fluorescence; vehicle wells 0%, saturating PEA agonist 100%; Q96RJ0; activation, % at 3 µM;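 active = activation above the mean activation of all test compounds in the run plus 3 SD, cut at about 38% in these data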
#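 System: CHO RD-HGA16 cells carrying human TAAR1 plus Gα16; Incubation: 17-24 h seeding, 75 min 37 °C dye, 30 min RT; Measured by: Fluo-8 fluorescence, 5 s baseline then 140 s kinetic read; Control set: DMSO and PEA EC100; Replication: single well for each compound.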
# Rce1 inhib: inhibitors of yeast Ras-converting enzyme | yeast membranes, quenched prenylated peptide cleavage fluorescence | calls only | 0.27% of 290,000 active;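 active = fall in fluorescence gain of 50% or more versus controls, with final raw signal at or below 3038400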
# TAAR1 antagonist: antagonists of human TAAR1 | Q96RJ0 | CHO RD-HGA16 TAAR1, Fluo-8 calcium fluorescence, antagonist | inhibition, % at 3 µM | 1.5% of 360,000 active | AID 624466;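 active = inhibition above a per-plate cutoff, the mean inhibition of test compounds on that plate plus 3 SD, cut at about 49% in these data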
#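 Test system – hTAAR1-expressing CHO RD-HGA16 cells, Gα16-coupled · Reagent – β-PEA at EC80 concentration, post-compound challenge · Compound dosing – 3 µM, single point · Timing – 140 s kinetic read after compound, 140 s after agonist · Detection – Fluo-8 intracellular calcium dye fluorescence, real-time kinetic reads · Control set – DMSO and EC80 PEA controls · Repeats – n of 1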
# TAAR1 ag confirm: confirmation of human TAAR1 agonists | shares compounds with TAAR1 agonist | CHO RD-HGA16 TAAR1, Fluo-8 calcium fluorescence; scaled: DMSO 0%, maximal phenethylamine 100% | activation, % at 3 µM | 82% of 2,400 active | AID 651783;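 active = activation above a cutoff set at the run's mean compound activation plus 3 SD, cut at about 39% in these data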
# Ga16 ag counter: nonselective agonism, TAAR1 counter-screen; 50% of 2,400 active; CHO-Ga16 parental, Fluo-8 calcium fluorescence; normalized to maximal ATP response, DMSO zero; activation, % at 3 µM; shares compounds with TAAR1 agonist;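 active = activation above the run cutoff, the mean activation over all tested wells plus 3 SD, cut at about 12% in these data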
# TAAR1 desens: human TAAR1 agonist that also desensitizes the receptor. shares compounds with TAAR1 agonist. CHO RD-HGA16 hTAAR1, Fluo-8 calcium, beta-PEA response inhibition. inhibition, % at 3 µM. 46% of 2,400 active;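 active = inhibition above the run cutoff, the mean inhibition of all test compounds plus 3 SD, cut at about 49% in these data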;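 also: beta-PEA stimulus applied at its EC80; loss of beta-PEA calcium signal after compound pretreatment read as receptor desensitization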
# Ga16 antag count: counter-screen for TAAR1 agonists: nonselective Ga16 antagonists | shares compounds with TAAR1 agonist | CHO-Ga16 ATP-induced calcium, Fluo-8 fluorescence | inhibition, % at 3 µM | 39% of 2,400 active;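 active = inhibition above the plate's mean compound inhibition plus 3 SD, computed per plate, cut at about 22% in these data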
# Numbers stand for hits; n = inactive; u = inconclusive; x = not tested or not shown; + = active, no number. Rows were chosen to be rich in hits. Some 2.6% of all compounds tested hit in one or more screens of this group.
SMILES,Platelet DG rel,VLA-4 inh,TAAR1 agonist,Rce1 inhib,TAAR1 antagonist,TAAR1 ag confirm,Ga16 ag counter,TAAR1 desens,Ga16 antag count
CCN(Cc1nc2ccccc2c(=O)[nH]1)C(=O)c1cccc(S(=O)(=O)N2CCc3ccccc32)c1,x,n,n,x,n,x,x,x,x
NS(=O)(=O)c1cccc(NC(=O)c2cncc(Br)c2)c1,n,n,n,n,n,x,x,x,x
O=C(CN(C1CCCCC1)C1CCCCC1)N1CCc2ccccc2C1,n,n,96,+,99,106,21,105,29
Cc1ccc(Nc2nc(N)nc(N)c2N=O)cc1Cl,x,x,75,x,n,109,29,n,n
Cc1ccc(O)c(C(=O)CC(=O)c2ccc(Cl)cc2)c1,n,n,54,n,n,43,23,51,37
O=C(Nc1ncc(S(=O)(=O)c2ccc([N+](=O)[O-])cc2)s1)c1ccccc1F,n,n,101,n,59,110,61,84,51
COC(=O)N1C[C@H](OC)[C@H]2C[C@@H]1c1ccccc1O2,x,x,n,x,n,x,x,x,x
CCN(Cc1ccccc1)S(=O)(=O)c1ccc(C(=O)N(CCCN(C)C)c2nc3cc4c(cc3s2)OCO4)cc1,n,n,n,n,n,x,x,x,x
CN1c2ccccc2-c2nc3ccccc3n2C1c1ccccn1 (stereo not drawn),n,n,n,u,n,x,x,x,x
N#Cc1nc(-c2cccs2)oc1NCCc1ccccc1,n,n,51,u,n,49,n,n,n
COc1ccc(N/N=C/c2c(C(=O)O)ccc3ccccc23)cc1,n,n,62,n,n,62,13,n,n
COc1cc(/C=N/NC(=O)c2ccc3nc[nH]c3c2)cc(OC)c1OC,n,n,x,x,x,x,x,x,x
CSC[C@H]1CN(c2ccccc2)C(=O)[C@@H]1CC(=O)Nc1ccccc1,x,x,n,x,n,x,x,x,x
CCOc1cc(/C=N/NC(=O)c2ccccn2)ccc1OC(=O)c1ccc(F)cc1,n,n,n,n,n,x,x,x,x
CC(C)CC1Nc2ncnc(N3CCN(c4ccccc4)CC3)c2N(Cc2ccccc2)C1=O (stereo not drawn),n,n,n,n,n,x,x,x,x
NC(COCc1ccccc1)c1csc(NC(=O)Nc2cccc(Cl)c2)n1 (stereo not drawn),x,x,58.0,x,n,50.7,21.6,n,41.0
CC(=O)N(Cc1ccccc1)C1CC(=O)N(Cc2ccccc2)C1=O (stereo not drawn),x,x,n,x,n,x,x,x,x
CCCCn1nnnc1C(c1cc2ccccc2o1)N1CCN(c2ccncc2)CC1 (stereo not drawn),x,x,n,x,n,x,x,x,x
COc1ccccc1CNC(=O)CN1C(=O)NC(c2ccccc2)(c2ccccc2)C1=O,x,n,n,x,n,x,x,x,x
COc1ccc(CCNC(=O)CC2(CC3=NS(=O)(=O)c4ccccc4N3)CCCC2)cc1OC,n,n,n,n,n,x,x,x,x
COc1cc(CNCCc2ccccc2F)ccc1OCc1ccc(Cl)nc1,n,n,73.2,n,n,77.1,n,56.6,n
O=S(=O)(Cc1ccccc1Cl)NCCc1ccccc1,n,n,n,n,n,x,x,x,x
O=C(CN(c1ccc(Cl)c(Cl)c1)S(=O)(=O)c1ccccc1)N1CCc2ccccc2C1,n,n,57.5,n,n,75.5,n,n,n
O=C(CSc1ccc(F)cc1)N1CCOCC1,n,n,n,n,n,x,x,x,x
Cc1ccccc1NC(=O)Nc1nc(C(N)Cc2ccccc2)cs1 (stereo not drawn),x,x,n,x,n,x,x,x,x
SMILES,Platelet DG rel,VLA-4 inh,TAAR1 agonist,Rce1 inhib,TAAR1 antagonist,TAAR1 ag confirm,Ga16 ag counter,TAAR1 desens,Ga16 antag count
O=C(c1ccc(CN2CCc3ccccc3C2)cc1)N1CCc2ccccc2C1,n,n,67,n,n,64,n,n,n
CCOc1ccc(NC(=O)CCC(=O)N/N=C2\CCCc3ccccc32)cc1,x,n,n,n,n,x,x,x,x
CCCCOc1ccc(C(=O)NCC(=O)NCCOc2ccccc2OC)cc1,x,n,n,x,n,x,x,x,x
O=C(CNC(=O)c1ccccc1Cl)N/N=C/C=C/c1ccccc1,n,n,x,n,x,x,n,x,n
O=C(/C=C/C(=O)N1CCc2ccccc2C1)N1CCc2ccccc2C1,n,n,82,n,n,87,n,58,n
CN(C)CCCN(C(=O)c1ccc(S(=O)(=O)N2CCc3ccccc32)cc1)c1nc2ccc(F)cc2s1,n,n,51,n,n,66,36,57,41
O=C(Nc1cccc2cccnc12)c1csc([C@@H]2O[C@H](CO)[C@H](O)[C@H](O)[C@H]2O)n1,x,x,n,x,n,x,x,x,x
CN(C)/C=C1\C=C2C(=O)c3ccccc3N2C1=O,n,n,413.1,n,87.0,+,+,104.4,93.7
O=C1c2cccc3c(O)ccc(c23)C(=O)N1c1ccc(Cl)cc1,n,n,235.0,n,59.1,129.1,120.8,75.2,70.2
COc1ccc2c(c1)C(=O)N(c1ccccc1)C(=O)C2,n,n,n,n,n,x,x,x,x
CC1(C(=O)NCc2cccc3ccccc23)CCN1Cc1ccccc1OC(F)F (stereo not drawn),x,x,n,x,n,x,x,x,x
O=C(Cn1nnc2ccccc21)N/N=C\c1cccs1,n,n,45,n,n,82,n,n,n
COc1ccc(OCCCN2CCC(C(O)(c3ccccc3)c3ccccc3)CC2)cc1,x,x,38.4,x,n,42.5,20.1,n,22.2
COc1cccc(C(c2sc3ncnn3c2O)N2CCc3ccccc3C2)c1 (stereo not drawn),n,n,73,n,n,82,n,n,n
CC1=NN(c2ccccc2)C(c2ccco2)C1 (stereo not drawn),x,x,n,x,n,x,x,x,x
Nc1nc(N)c(N=O)c(Nc2ccc(Cl)c(Cl)c2)n1,x,x,109,x,n,136,58,71,n
O=C(COc1ccc(Cl)cc1Cl)Nc1ccc(CN2CCCCC2)cc1,n,n,51,n,n,84,40,n,27
COC(=O)c1cc2c(c3c4cc(F)ccc4n(S(=O)(=O)c4ccc(C)cc4)c13)C(=O)N(Cc1ccc(N(C)C)cc1)C2,x,x,n,x,n,x,x,x,x
Cc1nnc(SCC(=O)NCCC2=CCCCC2)[nH]c1=O,x,n,74,x,69,95,n,88,n
COc1ccc(OCC(=O)Nc2cc(S(=O)(=O)N3CCCCC3)ccc2OC)cc1,x,n,n,n,n,x,x,x,x
N#Cc1c([N+](=O)[O-])cc([N+](=O)[O-])cc1S(=O)(=O)Cc1ccccc1,x,n,48,x,n,n,n,n,45
Cc1cc(C)c(CSc2nnnn2-c2ccc(C(=O)O)cc2)c(C)c1,n,n,n,n,n,x,x,x,x
NC(CCc1ccccc1)c1csc(NC(=O)Nc2cccc(C(F)(F)F)c2)n1 (stereo not drawn),x,x,48.6,x,n,39.4,19.4,n,39.5
COc1ccc(OC)c(/C=C2/Sc3ccccc3C2=O)c1,n,n,73.6,n,61.4,n,28.6,n,50.3

# Source: PubChem
